Measured values as given in ChEMBL document CHEMBL3352485 (J Med Chem, 2014).

Legend:
[1] = target: T1, KiSS-1 receptor (Rattus norvegicus, UniProt Q924U1); test: Agonist activity at rat KISS1R transfected in CHO cells assessed as intracellular calcium flux after 24 hrs by functional FLIPR assay; assay type: cell-based
[2] = target: T2, KiSS-1 receptor (Homo sapiens, UniProt Q969F8); test: Agonist activity at human KISS1R transfected in CHO cells assessed as intracellular calcium flux after 24 hrs by functional FLIPR assay; assay type: cell-based
T2 sequence (Q969F8 whole entry): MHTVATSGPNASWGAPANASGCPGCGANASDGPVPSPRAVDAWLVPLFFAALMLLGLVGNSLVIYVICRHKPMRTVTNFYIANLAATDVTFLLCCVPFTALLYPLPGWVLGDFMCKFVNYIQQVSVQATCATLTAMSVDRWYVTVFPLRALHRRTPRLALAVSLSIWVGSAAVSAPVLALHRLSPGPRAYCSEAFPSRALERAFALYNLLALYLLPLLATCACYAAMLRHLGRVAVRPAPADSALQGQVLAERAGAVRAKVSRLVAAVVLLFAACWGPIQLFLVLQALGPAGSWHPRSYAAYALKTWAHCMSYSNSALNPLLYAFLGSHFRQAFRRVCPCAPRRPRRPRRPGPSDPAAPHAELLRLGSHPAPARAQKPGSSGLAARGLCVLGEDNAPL
Method in brief: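 CHO cells stably expressing human KISS1R were seeded at 15 000 cells/mL, cultured 24 h, then loaded with fluo-3 for 1 h at 37 °C in HBSS/HEPES (pH 7.4) with probenecid and FBS. Cells were washed in HBSS with 2.5 mM probenecid. Peptides came from 1 mM DMSO stocks diluted in buffer containing probenecid, 0.2% BSA and 0.1% CHAPS. Fluorescence was recorded on FLIPR for 3 min; peak counts over 0–180 s gave agonist activity.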

[3] = target: T2, KiSS-1 receptor; test: Displacement of radioligand from human KISS1R transfected in CHO cells; assay type: cell-based
Method in brief: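 Binding used membrane fractions prepared from CHO cells expressing recombinant human KISS1R.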

[4] = tested on: Rattus norvegicus; test: Testosterone-suppressive activity in Crl:CD(SD) rat assessed as number of animal with plasma testosterone level below the limit of detection at 2 nmol/hr, sc through osmotic pumps measured after 6 days by RIA; assay type: functional
Method in brief: (§1)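 Peptide was dissolved in distilled water or 50% DMSO as 0.1–2 mM pump solutions and delivered by ALZET osmotic pumps implanted subcutaneously in the back of 9-week-old male Crl:CD(SD) rats (n = 5) under ether. Controls received distilled-water pumps. After 6 days, rats were decapitated and plasma was recovered with aprotinin/EDTA. Testosterone was measured by RIA, and the number of rats below the detection limit (0.04 ng/mL) was counted.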

[5] = tested on: Rattus norvegicus; test: Testosterone-suppressive activity in Crl:CD(SD) rat assessed as number of animal with plasma testosterone level below the limit of detection at 0.5 nmol/hr, sc through osmotic pumps measured after 6 days by RIA; assay type: functional; method in brief: as §1
[6] = Stability of the compound in aqueous solution assessed as residual ratio at pH 5 up to 1 week by HPLC analysis relative to initial level; assay type: physicochemical
Method in brief: (§2)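 Peptides in aqueous solution at pH 1.2 (JP1, containing 10% acetonitrile), 3, 5 or 7 were kept in the dark at 37 °C for up to 2 weeks. Peptide remaining was quantified from HPLC peak area, with detection at 230–280 nm. The residual ratio (stability index) was expressed relative to the time-0 amount, taken as 100%.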

[7] = Stability of the compound in aqueous solution assessed as residual ratio at pH 7 up to 1 week by HPLC analysis relative to initial level; assay type: physicochemical; method in brief: as §2
[8] = Stability of the compound in aqueous solution assessed as residual ratio at pH 7 up to 2 weeks by HPLC analysis relative to initial level; assay type: physicochemical; method in brief: as §2
[9] = tested on: Rattus norvegicus; test: Testosterone-suppressive activity in Crl:CD(SD) rat assessed as number of animal with plasma testosterone level below the limit of detection at 0.1 nmol/hr, sc through osmotic pumps measured after 6 days by RIA; assay type: functional; method in brief: as §1
[10] = Stability of the compound in aqueous solution assessed as residual ratio at pH 3 up to 1 week by HPLC analysis relative to initial level; assay type: physicochemical; method in brief: as §2
[11] = Stability of the compound in aqueous solution (JP1) assessed as residual ratio at pH 1.2 up to 2 weeks by HPLC analysis relative to initial level; assay type: physicochemical; method in brief: as §2
[12] = Stability of the compound in aqueous solution assessed as residual ratio at pH 3 up to 2 weeks by HPLC analysis relative to initial level; assay type: physicochemical; method in brief: as §2
[13] = Stability of the compound in aqueous solution assessed as residual ratio at pH 5 up to 2 weeks by HPLC analysis relative to initial level; assay type: physicochemical; method in brief: as §2
[14] = tested on: Rattus norvegicus; test: Testosterone-suppressive activity in Crl:CD(SD) rat assessed as number of animal with plasma testosterone level below the limit of detection at 0.3 nmol/hr, sc through osmotic pumps measured after 6 days by RIA; assay type: functional; method in brief: as §1
[15] = Stability of the compound in aqueous solution (JP1) assessed as residual ratio at pH 1.2 up to 1 week by HPLC analysis relative to initial level; assay type: physicochemical; method in brief: as §2
[16] = target: T1, KiSS-1 receptor; test: Displacement of radioligand from rat KISS1R transfected in CHO cells; assay type: cell-based

T1 sequence (Q924U1 whole entry): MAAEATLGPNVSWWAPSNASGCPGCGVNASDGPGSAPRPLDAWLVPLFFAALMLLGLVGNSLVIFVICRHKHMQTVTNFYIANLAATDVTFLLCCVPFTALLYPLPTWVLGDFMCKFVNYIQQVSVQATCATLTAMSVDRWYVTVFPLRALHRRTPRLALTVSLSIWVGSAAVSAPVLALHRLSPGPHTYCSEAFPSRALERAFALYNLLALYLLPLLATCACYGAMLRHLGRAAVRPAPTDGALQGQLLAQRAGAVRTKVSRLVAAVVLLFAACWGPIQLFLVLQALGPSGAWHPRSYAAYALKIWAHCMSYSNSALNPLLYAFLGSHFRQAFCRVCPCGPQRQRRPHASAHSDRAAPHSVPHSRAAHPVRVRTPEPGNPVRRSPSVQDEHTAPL

Structure (SMILES)	EC50 [1] [nM]	EC50 [2] [nM]	Ki [3] [nM]	further results
CNC(=N)NCCC[C@H](NC(=O)[C@H](CC(C)C)NC(=O)NNC(=O)[C@H](Cc1ccccc1)NC(=O)[C@@H](NC(=O)[C@H](CC(N)=O)NC(=O)[C@@H](Cc1ccncc1)NC(=O)[C@H](N)Cc1ccc(O)cc1)[C@@H](C)O)C(=O)N[C@@H](Cc1c[nH]c2ccccc12)C(N)=O	5.7	1.6	0.086	
CNC(=N)NCCC[C@H](NC(=O)[C@H](CC(C)C)NC(=O)NNC(=O)[C@H](Cc1ccccc1)NC(=O)[C@@H](NC(=O)[C@H](C)NC(=O)[C@@H](Cc1c[nH]c2ccccc12)NC(=O)[C@H](N)Cc1ccc(O)cc1)[C@@H](C)O)C(=O)N[C@@H](Cc1c[nH]c2ccccc12)C(N)=O	13	0.63		
CNC(=N)NCCC[C@H](NC(=O)[C@H](CC(C)C)NC(=O)NNC(=O)[C@H](Cc1ccccc1)NC(=O)[C@@H](NC(=O)[C@H](CC(N)=O)NC(=O)[C@@H](Cc1ccncc1)NC(=O)[C@H](N)Cc1ccc(O)cc1)C(C)C)C(=O)N[C@@H](Cc1c[nH]c2ccccc12)C(N)=O	12	1.8	0.052	Activity [4]: 80%; Activity [5]: 0%
CNC(=N)NCCC[C@H](NC(=O)[C@H](CC(C)C)NC(=O)NNC(=O)[C@H](Cc1ccccc1)NC(=O)[C@H](CO)NC(=O)[C@H](CC(N)=O)NC(=O)[C@@H](Cc1c[nH]c2ccccc12)NC(=O)[C@H](N)Cc1ccc(O)cc1)C(=O)N[C@@H](Cc1c[nH]c2ccccc12)C(N)=O	2.3	0.51	0.037	remaining at 168 h [6]: 96%; remaining at 168 h [7]: 56.5%; remaining at 336 h [8]: 28%; Activity [9]: 0 rats (n = 5); remaining at 168 h [10]: 98.2%; remaining at 336 h [11]: 33.4%; Activity [5]: 80%; remaining at 336 h [12]: 97.1%; remaining at 336 h [13]: 90.8%; Activity [14]: 40%; remaining at 168 h [15]: 60.8%; Ki [16]: 0.077 nM
CNC(=N)NCCC[C@H](NC(=O)[C@H](CC(C)C)NC(=O)NNC(=O)[C@H](Cc1ccccc1)NC(=O)[C@@H]1CC(O)CN1C(=O)[C@H](CC(N)=O)NC(=O)[C@@H](Cc1ccncc1)NC(=O)[C@H](N)Cc1ccc(O)cc1)C(=O)N[C@@H](Cc1c[nH]c2ccccc12)C(N)=O (stereo partly drawn)	95	2.8		
CNC(=N)NCCC[C@H](NC(=O)[C@H](CC(C)C)NC(=O)NNC(=O)[C@H](Cc1ccccc1)NC(=O)[C@H](CO)NC(=O)[C@H](C)NC(=O)[C@@H](Cc1c[nH]c2ccccc12)NC(=O)[C@H](N)Cc1ccc(O)cc1)C(=O)N[C@@H](Cc1c[nH]c2ccccc12)C(N)=O	6.8	0.49		
CC(C)C[C@H](NC(=O)CNC(=O)[C@H](Cc1ccccc1)NC(=O)[C@H](CO)NC(=O)[C@H](CC(N)=O)NC(=O)[C@H](Cc1c[nH]c2ccccc12)NC(=O)[C@H](CC(N)=O)NC(=O)[C@@H](N)Cc1ccc(O)cc1)C(=O)N[C@@H](CCCNC(=N)N)C(=O)N[C@@H](Cc1ccccc1)C(N)=O [KISSPEPTIN-10]		0.96	0.035	
CC[C@H](NC(=O)[C@@H](Cc1c[nH]c2ccccc12)NC(=O)[C@H](N)Cc1ccc(O)cc1)C(=O)N[C@@H](CO)C(=O)N[C@@H](Cc1ccccc1)C(=O)NNC(=O)N[C@@H](CC(C)C)C(=O)N[C@@H](CCCNC(=N)NC)C(=O)N[C@@H](Cc1c[nH]c2ccccc12)C(N)=O	2.8	0.64	0.12	Activity [4]: 0%; Ki [16]: 0.83 nM
CNC(=N)NCCC[C@H](NC(=O)[C@H](CC(C)C)NC(=O)NNC(=O)[C@H](Cc1ccccc1)NC(=O)[C@H](Cc1c[nH]c2ccccc12)NC(=O)[C@H](CC(N)=O)NC(=O)[C@@H](Cc1ccncc1)NC(=O)[C@H](N)Cc1ccc(O)cc1)C(=O)N[C@@H](Cc1c[nH]c2ccccc12)C(N)=O	7.4	0.59		
CNC(=N)NCCC[C@H](NC(=O)[C@H](CC(C)C)NC(=O)NNC(=O)[C@H](Cc1ccccc1)NC(=O)[C@@H](NC(=O)[C@H](CC(N)=O)NC(=O)[C@@H](Cc1c[nH]c2ccccc12)NC(=O)[C@@H](Cc1ccc(O)cc1)NC(=O)C1CC1)[C@@H](C)O)C(=O)N[C@@H](Cc1c[nH]c2ccccc12)C(N)=O	4.2	0.82	0.034	Ki [16]: 0.087 nM
CNC(=N)NCCC[C@H](NC(=O)[C@H](CC(C)C)NC(=O)NNC(=O)[C@H](Cc1ccccc1)NC(=O)[C@@H](NC(=O)[C@H](CC(N)=O)NC(=O)[C@@H](Cc1ccncc1)NC(=O)[C@H](N)Cc1ccc(O)cc1)C(C)(C)C)C(=O)N[C@@H](Cc1c[nH]c2ccccc12)C(N)=O	22	1.5		
CNC(=N)NCCC[C@H](NC(=O)[C@H](CC(C)C)NC(=O)NNC(=O)[C@H](Cc1ccccc1)NC(=O)[C@@H](NC(=O)[C@H](CC(N)=O)NC(=O)[C@@H](Cc1c[nH]c2ccccc12)NC(=O)[C@@H](Cc1ccc(O)cc1)NC(=O)c1ccccc1)[C@@H](C)O)C(=O)N[C@@H](Cc1c[nH]c2ccccc12)C(N)=O	1.7	0.44	0.027	Activity [9]: 0 rats (n = 5)
CNC(=N)NCCC[C@H](NC(=O)[C@H](CC(C)C)NC(=O)NNC(=O)[C@H](Cc1ccccc1)NC(=O)[C@H](CO)NC(=O)[C@H](C)NC(=O)[C@@H](Cc1ccncc1)NC(=O)[C@H](N)Cc1ccc(O)cc1)C(=O)N[C@@H](Cc1c[nH]c2ccccc12)C(N)=O	9.3	0.7	0.2	Activity [4]: 0%; Ki [16]: 3.6 nM
CNC(=N)NCCC[C@H](NC(=O)[C@H](CC(C)C)NC(=O)NNC(=O)[C@H](Cc1ccccc1)NC(=O)[C@@H](NC(=O)[C@H](CC(N)=O)NC(=O)[C@@H](Cc1ccncc1)NC(=O)[C@H](N)Cc1ccc(O)cc1)c1ccccc1)C(=O)N[C@@H](Cc1c[nH]c2ccccc12)C(N)=O	110	4.4		
CNC(=N)NCCC[C@H](NC(=O)[C@H](CC(C)C)NC(=O)NNC(=O)[C@H](Cc1ccccc1)NC(=O)[C@@H]1CCCN1C(=O)[C@H](CC(N)=O)NC(=O)[C@@H](Cc1ccncc1)NC(=O)[C@H](N)Cc1ccc(O)cc1)C(=O)N[C@@H](Cc1c[nH]c2ccccc12)C(N)=O	13	1.2	0.096	Activity [5]: 20%
CNC(=N)NCCC[C@H](NC(=O)[C@H](CC(C)C)NC(=O)NNC(=O)[C@H](Cc1ccccc1)NC(=O)[C@@H](NC(=O)[C@H](CC(N)=O)NC(=O)[C@@H](Cc1c[nH]c2ccccc12)NC(=O)[C@H](N)Cc1ccc(O)cc1)C(C)C)C(=O)N[C@@H](Cc1c[nH]c2ccccc12)C(N)=O	2.2	0.31	0.028	Activity [5]: 0%
CNC(=N)NCCC[C@H](NC(=O)[C@H](CC(C)C)NC(=O)NNC(=O)[C@H](Cc1ccccc1)NC(=O)[C@H](CO)NC(=O)[C@@H](NC(=O)[C@@H](Cc1ccncc1)NC(=O)[C@H](N)Cc1ccc(O)cc1)[C@@H](C)O)C(=O)N[C@@H](Cc1c[nH]c2ccccc12)C(N)=O	32	1.3		
CNC(=N)NCCC[C@H](NC(=O)[C@H](CC(C)C)NC(=O)NNC(=O)[C@H](Cc1ccccc1)NC(=O)[C@H](CO)NC(=O)[C@H](CC(N)=O)NC(=O)[C@@H](Cc1ccncc1)NC(=O)[C@H](N)Cc1ccc(O)cc1)C(=O)N[C@@H](Cc1c[nH]c2ccccc12)C(N)=O	6	0.87	0.074	Activity [4]: 80%; Activity [9]: 0 rats (n = 5); Activity [5]: 60%; Activity [14]: 40%; Ki [16]: 0.13 nM
